For experiment [1], the system named is A549. As to the kind of experiment: In vitro concentration required to inhibit the TNF-alpha-induced RANTES production in A549 human lung epithelium cell line. The experiment is classed as functional, cell-based. The gist of the method: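 A549 human lung epithelial cells grown in D-MEM with 10% FCS, penicillin/streptomycin and 2 mM glutamine. Cells (4×10⁴/well) pretreated 1 h with compound or vehicle (0.1% DMSO), then stimulated with 100 ng/mL TNF-α for 24 h. RANTES in supernatants measured by quantitative sandwich fluorescent immunoassay.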

Experiment [2] has as its target T1, Inhibitor of nuclear factor kappa-B kinase subunit beta (Homo sapiens, UniProt O14920).
T1 sequence (O14920 whole entry): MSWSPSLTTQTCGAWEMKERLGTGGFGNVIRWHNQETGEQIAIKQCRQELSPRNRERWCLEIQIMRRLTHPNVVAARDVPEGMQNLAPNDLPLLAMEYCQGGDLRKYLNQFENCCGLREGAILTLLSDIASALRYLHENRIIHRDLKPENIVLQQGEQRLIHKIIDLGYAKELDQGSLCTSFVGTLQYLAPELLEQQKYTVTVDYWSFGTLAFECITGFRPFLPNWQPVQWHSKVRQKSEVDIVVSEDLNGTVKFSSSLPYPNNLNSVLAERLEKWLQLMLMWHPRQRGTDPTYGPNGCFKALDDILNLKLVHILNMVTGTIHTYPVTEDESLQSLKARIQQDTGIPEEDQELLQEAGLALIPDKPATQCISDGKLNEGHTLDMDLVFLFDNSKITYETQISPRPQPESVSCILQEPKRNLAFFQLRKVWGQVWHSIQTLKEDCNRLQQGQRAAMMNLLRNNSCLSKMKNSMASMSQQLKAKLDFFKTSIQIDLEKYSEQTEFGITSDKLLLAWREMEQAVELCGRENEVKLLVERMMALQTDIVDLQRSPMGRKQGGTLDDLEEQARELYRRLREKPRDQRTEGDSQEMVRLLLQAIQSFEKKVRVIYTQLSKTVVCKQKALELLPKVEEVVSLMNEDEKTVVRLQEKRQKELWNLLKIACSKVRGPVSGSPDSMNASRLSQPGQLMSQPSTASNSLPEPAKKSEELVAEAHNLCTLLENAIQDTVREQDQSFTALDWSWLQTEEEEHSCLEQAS
As to the kind of experiment: In vitro inhibitory concentration required against recombinant human IkB kinase beta (IKK-beta). The gist of the method: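 Recombinant His-tagged human IKK-β from baculovirus-infected insect cells, final […], with biotinylated GST-IκBα(1-54) substrate (final 0.2) in Tris-HCl pH 7.6 buffer with MgCl₂, DTT, Na₃VO₄ and BSA; DMSO final 0.25%. Started with ATP plus [γ-³³P]ATP, 2 h at rt, stopped with EDTA. Substrate captured on streptavidin plates, washed, counted by scintillation.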

SMILES strings stand for the structures.

The source of these data is ChEMBL document CHEMBL1136626, “Discovery of novel and selective IKK-beta serine-threonine protein kinase inhibitors. Part 1” (Bioorg Med Chem Lett, 2003).

As a reminder, the IC50 is the concentration at which inhibition is half-maximal. Consider `N#Cc1c(-c2cccc(NC(=O)CCCC(=O)O)c2)cc(-c2ccccc2O)nc1N`, for which the figures for the IC50 in experiment [1] and in experiment [2] were above 50 µM and 1.4 µM, respectively.
The corresponding values for `COc1ccccc1-c1cc(-c2cccc(NC(=O)C(O)CCC(=O)O)c2)c(C#N)c(N)n1` (stereo unspecified) are above 50 µM and above 20 µM.
Consider `N#Cc1c(-c2ccc(NC(=O)CCCC(=O)O)cc2)cc(-c2ccccc2O)nc1N`, for which the IC50 is above 50 µM in experiment [1] and 0.5 µM in experiment [2].
Turning to `N#Cc1c(-c2ccc(C(=O)NCCN3CCCCC3)cc2)cc(-c2ccccc2O)nc1N`, the IC50 in experiment [1] is above 50 µM; in experiment [2] it was 0.6 µM.
`N#Cc1c(-c2cccc(NC(=O)C(N)CC(=O)O)c2)cc(-c2ccccc2O)nc1N` (stereo unspecified): the figures for the IC50 in experiment [1] and in experiment [2] were 15 µM and 0.6 µM, respectively.
For `N#Cc1c(-c2ccc(NC(=O)CCN3CCCCC3)cc2)cc(-c2ccccc2O)nc1N`, in that order: above 50 µM and 1 µM.
As for `Cc1c(-c2ccccc2O)nc(N)c(C#N)c1-c1cccc(NC(=O)C(O)CCC(=O)O)c1` (stereo unspecified), the figures for the IC50 in experiment [1] and in experiment [2] were above 50 µM and above 20 µM, respectively.
As for `Cc1cccc(O)c1-c1cc(-c2cccc(NC(=O)C(O)CCC(=O)O)c2)c(C#N)c(N)n1` (stereo unspecified), the IC50 in experiment [1] was above 50 µM; in experiment [2], above 20 µM.
For `COc1cccc(O)c1-c1cc(-c2cccc(NC(=O)C(O)CCC(=O)O)c2)c(C#N)c(N)n1` (stereo unspecified), in that order: above 50 µM and 2 µM.
On to `COc1ccc(O)c(-c2cc(-c3cccc(NC(=O)C(O)CCC(=O)O)c3)c(C#N)c(N)n2)c1` (stereo unspecified), for which the IC50 in experiment [1] was above 50 µM; in experiment [2], 5.3 µM.
Turning to `N#Cc1c(-c2cccc(C(=O)NCCN3CCCCC3)c2)cc(-c2ccccc2O)nc1N`, the IC50 in experiment [1] turned out to be 15 µM; in experiment [2] it was 1.8 µM.
In the case of `N#Cc1c(-c2cccc(NC(=O)C(O)CCC(=O)O)c2)cc(-c2cc(Cl)ccc2O)nc1N` (stereo unspecified), the values for the half-maximal inhibitory concentration (IC50) in experiment [1] and in experiment [2] were above 50 µM and 5.5 µM, respectively.
For `N#Cc1c(-c2cccc(NC(=O)CN3CCCCC3)c2)cc(-c2ccccc2O)nc1N`, in that order: 15 µM and 3 µM.
As for `N#Cc1c(-c2cccc(NC(=O)CC(N)C(=O)O)c2)cc(-c2ccccc2O)nc1N` (stereo unspecified), the IC50 in experiment [1] turned out to be 35 µM; in experiment [2] it was 0.6 µM.
For `N#Cc1c(-c2ccc([N+](=O)[O-])cc2)cc(-c2ccccc2O)nc1N`, in that order: above 50 µM and above 20 µM.
The corresponding values for `N#Cc1c(-c2ccc(C(=O)O)cc2)cc(-c2ccccc2O)nc1N` are above 50 µM and 0.7 µM.
In the case of `CN(C)c1ccc(-c2cc(-c3ccccc3O)nc(N)c2C#N)cc1`, the IC50 in experiment [1] is above 50 µM; in experiment [2], above 20 µM.
Consider `N#Cc1c(-c2cccc(NC(=O)C(O)CCC(=O)O)c2)cc(-c2cc(F)ccc2O)nc1N` (stereo unspecified), for which the half-inhibitory concentration (IC50) was above 50 µM in experiment [1] and 1.7 µM in experiment [2].
As for `N#Cc1c(-c2ccccc2C(=O)NCCN2CCCCC2)cc(-c2ccccc2O)nc1N`, the IC50 came to 6 µM in experiment [1] and 0.5 µM in experiment [2].
Take `N#Cc1c(-c2cccc(C(=O)O)c2)cc(-c2ccccc2O)nc1N`: the half-maximal inhibitory concentration (IC50) in experiment [1] was above 50 µM; in experiment [2] it was 2.5 µM.
Take `N#Cc1c(-c2cccc(NC(=O)C(O)CCC(=O)O)c2)cc(-c2ccccc2)nc1N` (stereo unspecified): the values for the IC50 in experiment [1] and in experiment [2] were above 50 µM and above 20 µM, respectively.
`CC(=O)Nc1nc(-c2ccccc2O)cc(-c2cccc(NC(=O)CCN3CCCCC3)c2)c1C#N`: the values for the half-inhibitory concentration (IC50) in experiment [1] and in experiment [2] were 30 µM and 15 µM, respectively.
As to `N#Cc1c(-c2cccc(NC(=O)CCN3CCCCC3)c2)cc(-c2cccc(O)c2)nc1N`, the half-inhibitory concentration (IC50) is 10 µM in experiment [1] and above 20 µM in experiment [2].
As for `N#Cc1c(-c2cccc(NC(=O)CCN3CCCCC3)c2)cc(-c2ccccc2O)nc1O`, the concentration for half-maximal inhibition (IC50) in experiment [1] is above 50 µM; in experiment [2] it was above 20 µM.
In the case of `CCN(CC)c1nc(-c2ccccc2O)cc(-c2cccc(NC(=O)CCN3CCCCC3)c2)c1C#N`, in experiment [2], the IC50 is above 20 µM.
Turning to `N#Cc1c(-c2ccc(N3CCCCC3)c(NC(=O)CCN3CCCCC3)c2)cc(-c2ccccc2O)nc1N`, the IC50 was found to be 5 µM in experiment [1] and 2.5 µM in experiment [2].
